# Screens as filed in PubChem BioAssay.
# Compounds with a hit are over-represented: about 3% of the library has one in this group of screens.
# GC-A act: GC-A stimulated cGMP production enhancers – HEK293 GC-A cells, cGMP TR-FRET, EC30 ANP, primary screen; 0% at EC30 ANP, 100% saturating ANP; activation, % at 10 µM; 370,000 tested, 0.14% active; AID 1671463, 2021; in the data active = activation above about 40%
# NPR2 activator: human GC-B receptor activators, primary screen, HEK293 GC-B cells, cGMP TR-FRET, EC30 CNP. activation, % at 10 µM. 370,000 tested, 0.11% active. 0% at EC30 CNP, 100% saturating CNP. Atrial natriuretic peptide receptor 2 (Homo sapiens), P20594;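 active = activation at 10 µM reaching about 35% in either raw or pattern-adjusted values, limit read from the data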
# GRIN3A LBD mod: binders of NR3A ligand-binding domain, primary screen, biophysical, differential scanning fluorimetry, uHTS; Tm shift relative to glycine control, % at 25 µM; Glutamate receptor ionotropic, NMDA 3A (GRIN3A) ligand-binding domain; 340,000 tested, 2.5% active; NR3A LBD differential scanning fluorimetry, Tm shift; 0% = protein alone, 100% = glycine-bound protein;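 active = melting temperature shift of at least 10% of the positive control shift, at one fixed dose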
# aDG glyco up: activators of alpha-DG glycosylation, primary screen, uHTS, Pro5-aDG cells, AlphaScreen | 360,000 tested, 0.22% active | activation, % at 10 µM | alpha-DG glycosylation AlphaScreen (IIH6); 0% Pro5, 100% B10-LARGE cell signal;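 active = activation of at least 8% versus controls, or a plate z-score of at least 8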;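 note: Pro5 are CHO cells carrying HIG-tagged alpha-DG that lacks glycosylation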
# Lipid droplet: inhibitors of hepatocyte lipid droplet formation, primary screen, imaging, high-throughput imaging, BODIPY stain | 240,000 tested, 0.4% active | AID 1656, 2009 | inhibition, % at 6.5 µM | AML12 mouse hepatocytes, oleate lipid droplets;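 active = lipid droplet intensity inhibited by at least 50%, with more than 500 cells counted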
#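 Assay system: AML12 hepatocytes (mouse) / Also added: 100 µM oleic acid challenge / Times: overnight treatment with compound plus oleate / Detection: high-content imaging of BODIPY-stained droplets and DAPI nuclei / Evaluation: % inhibition of lipid droplet signal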
# GASC-1 inh: inhibitors of GASC-1 histone demethylase, primary screen, biochemical, fluorescence, DELFIA europium. GST-JMJD2C(1-420) H3K9me3 demethylation. inhibition, % at 2.35 µM. 330,000 tested, 0.069% active;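 active = more than half of a compound's replicate wells show inhibition beyond 50%, single wells judged on their own value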;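 note: signal counts dimethyl H3K9 product captured on neutravidin plate; 0% = median of DMSO wells and 100% = 0.3 times that DMSO median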
# Target sequence (Q9H3R0 1-420 limits assumed): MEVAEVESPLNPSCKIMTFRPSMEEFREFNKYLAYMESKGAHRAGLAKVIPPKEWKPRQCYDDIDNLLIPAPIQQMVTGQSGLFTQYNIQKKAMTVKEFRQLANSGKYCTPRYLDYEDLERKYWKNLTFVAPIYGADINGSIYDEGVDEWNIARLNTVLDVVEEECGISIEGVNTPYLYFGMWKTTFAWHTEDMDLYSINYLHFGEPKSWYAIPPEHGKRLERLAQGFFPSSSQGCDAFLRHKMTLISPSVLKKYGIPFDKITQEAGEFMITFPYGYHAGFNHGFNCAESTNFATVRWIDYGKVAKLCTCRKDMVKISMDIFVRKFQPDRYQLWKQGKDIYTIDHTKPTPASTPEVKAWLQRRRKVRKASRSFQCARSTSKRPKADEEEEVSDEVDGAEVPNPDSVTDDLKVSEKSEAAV
# Starred values were filed as active, the others as inactive; / = not tested or not shown.
SMILES,GC-A act,NPR2 activator,GRIN3A LBD mod,aDG glyco up,Lipid droplet,GASC-1 inh
NC(=O)c1cc(-c2csc(NCCc3ccccc3)n2)ccc1O,-2,4,10*,0,16,-2
COc1ccc(OC)c2c(C)c(C)[nH]c12,-3,4,10*,0,23,1
O=C(NC(NC(=S)Nc1cccc(Cl)c1)C(Cl)(Cl)Cl)OCc1ccccc1 (stereo not drawn),1,7,29*,2,/,4
O=C(Nc1ccc(O)cc1)/C(=C\C=C\c1ccccc1)NC(=O)c1ccccc1,-5,10,27*,0,9,2
Cc1cc2occ(CC(=O)N(C)CC(=O)Nc3c(C)cccc3C)c2cc1C,1,2,-1,0,/,1
COc1cccc(NC(=O)C2CCN(S(=O)(=O)c3ccc4c(c3)N(C(C)=O)CCO4)CC2)c1,-5,-1,18*,0,4,-19
O=[N+]([O-])c1ccc(N/N=C/c2cn(-c3ccccc3)nc2-c2ccccc2)cc1,13,-5,41*,-1,/,2
COCc1cc(N2CCN(C(=O)OC(C)(C)C)C[C@H]2C)ccc1N1CC[C@@H](O)C1,0,-4,/,/,/,/
CC(=O)c1ccc(NC(=O)CSCC(=O)Nc2ccc3ccccc3c2)cc1,1,-10,13*,1,1,27
C[C@H](CO)N1C[C@H](C)[C@@H](CN(C)C(=O)Nc2ccccc2)Oc2ccc(NC(=O)Nc3ccc(C(F)(F)F)cc3)cc2C1=O,2,15,11*,0,/,/
Cc1cc(C)c2c(=O)n(CC(=O)NCCCN3CCOCC3)sc2n1,/,/,19*,0,1,2
COc1ccc(-c2csc3ncnc(N4CCN(Cc5ccccc5)CC4)c23)cc1,-6,-4,14*,0,-14,-46
COC(=O)[C@H](CCSC)NC(=O)Cn1cnc2c(OCc3ccccc3)ncnc21,4,-2,1,0,/,16
C=CCN1[C@H](C)COc2cc(N3CCSCC3)ccc2S1(=O)=O,-5,-6,/,/,/,/
COc1ccc(OCC(=O)NC(=S)Nc2ccc(S(=O)(=O)Nc3cc(C)on3)cc2)cc1,0,-5,-12,0,-1,1
c1cc2ccn(CC3CC3)c2cc1-c1ccc2ccn(CC3CC3)c2c1,0,38*,/,/,/,/
COc1ccc(CC(=O)Nc2ccc(OC)nc2)cc1,-2,4,-1,0,1,3
Cc1ccc(C(=O)NCCc2c[nH]c3ccccc23)s1,1,3,27*,0,0,-1
O=C(O)CCC(=O)OCCN(Cc1ccc(Oc2ccc([N+](=O)[O-])cc2)cc1)C(=O)C(Cl)Cl,-2,-4,-1,0,/,/
COc1ccc(Cn2c(C)c(CC(=O)Nc3ccc(Oc4cccnc4)c(C)c3)c3ccccc32)cc1,0,2,/,/,/,/
CCOC(=O)c1ccc(-n2cccc2/C=C2\NC(=O)NC2=O)cc1,-9,-7,-1,0,/,1
COc1cnn(-c2ccc(Br)cc2)c(=O)c1SCc1ccccc1,-10,0,15*,0,-16,3
COC(=O)C1=C(C)N(Cc2ccccc2C(F)(F)F)C(=NCc2ccc3c(c2)OCO3)NC1c1ccccc1 (stereo not drawn),-17,-21,/,/,/,/
COc1cccc(NS(=O)(=O)c2ccc3[nH]cc(C(=O)NCCC(C)C)c(=O)c3c2)c1,-11,-2,18*,0,/,-6
NC(=O)CSc1nccn1Cc1ccccc1,1,3,-1,0,23,-5
SMILES,GC-A act,NPR2 activator,GRIN3A LBD mod,aDG glyco up,Lipid droplet,GASC-1 inh
O=C(CSc1nnc2ccccn12)Nc1nsc(-c2ccccc2)n1,6,0,-2,0,-43,2
COC(=O)[C@]1(CNC(=O)Nc2ccc(C)c(Cl)c2)CC(=O)N(C)[C@@H]1c1ccccc1,4,3,/,/,/,/
O=C(NCc1ccccc1)C(=O)NCC1OCCN1C(=O)c1cccs1 (stereo not drawn),0,0,0,0,-15,-7
COC(=O)[C@]12C[C@H](CC(=O)N3CCCCC3)C(=O)N(CCc3ccc(OC)c(OC)c3)C1=C[C@H](C1CCCC1)O[C@@H]2C,-3,-5,/,/,/,/
Cc1ccc(OCC(=O)Nc2ccc(NC(=O)c3ccco3)cc2)c(C)c1,2,2,29*,0,-14,2
O=C(CCc1ccccc1)NNC(=O)COc1ccc([N+](=O)[O-])cc1,-1,4,0,0,2,-1
CCOC(=O)c1cc(-c2ccc(C)cc2)n(CCC(=O)N2CCN(c3ccccn3)CC2)c1C,-8,3,13*,0,-11,-1
O=C(N/N=C/c1c[nH]c2ccccc12)c1cc(Br)ccc1O,1,0,34*,0,-3,-3
CCOC(=O)c1ccc(NC(=O)CCNS(=O)(=O)c2cc(Br)cnc2N)cc1,-6,-6,15*,0,0,0
Cc1cc2nn(-c3ccc(F)cc3)nc2cc1N,-2,-1,0,0,14,5
CC(=O)OC12CCCN(C1)/C(=C/c1cccnc1)C2 (stereo not drawn),2,-5,/,/,/,/
COc1ccc(Br)c(C(=O)OCC(=O)Nc2cc(C)on2)c1,3,-2,/,0,/,/
COc1cc2c(cc1OC)CSC1C(=O)N(C)C(SC2)C(=O)N1C,-3,-3,/,/,/,/
CC1(c2ccc3ccccc3c2)NC(=O)N(CC(=O)NCc2cccs2)C1=O (stereo not drawn),4,-3,1,0,-6,1
Cc1ccccc1OCC(=O)N/N=C/c1ccccn1,1,-1,1,1,9,-6
Cc1cc2n(n1)C(c1c[nH]c3ccccc13)Nc1ccccc1-2 (stereo not drawn),/,/,32*,0,-11,1
Cc1ccc(NC(=O)CS(=O)CC(=O)NCCCc2ccccc2)cc1Cl (stereo not drawn),0,-3,-4,0,/,-4
Clc1ccc2[nH]cc(-c3nnnn3-c3ccc4ccccc4c3)c2c1,-6,-11,29*,1,-17,-8
